Data taken from ChEMBL document CHEMBL1141869.
The source made the active and inactive calls. The rule behind the calls is not given here.

What was measured:
[1] = target: T1, NAD-dependent protein deacetylase sirtuin-1 (Homo sapiens) (UniProt Q96EB6); experiment: Inhibitory activity against human SIRT1 at 100 uM
T1 sequence (whole entry): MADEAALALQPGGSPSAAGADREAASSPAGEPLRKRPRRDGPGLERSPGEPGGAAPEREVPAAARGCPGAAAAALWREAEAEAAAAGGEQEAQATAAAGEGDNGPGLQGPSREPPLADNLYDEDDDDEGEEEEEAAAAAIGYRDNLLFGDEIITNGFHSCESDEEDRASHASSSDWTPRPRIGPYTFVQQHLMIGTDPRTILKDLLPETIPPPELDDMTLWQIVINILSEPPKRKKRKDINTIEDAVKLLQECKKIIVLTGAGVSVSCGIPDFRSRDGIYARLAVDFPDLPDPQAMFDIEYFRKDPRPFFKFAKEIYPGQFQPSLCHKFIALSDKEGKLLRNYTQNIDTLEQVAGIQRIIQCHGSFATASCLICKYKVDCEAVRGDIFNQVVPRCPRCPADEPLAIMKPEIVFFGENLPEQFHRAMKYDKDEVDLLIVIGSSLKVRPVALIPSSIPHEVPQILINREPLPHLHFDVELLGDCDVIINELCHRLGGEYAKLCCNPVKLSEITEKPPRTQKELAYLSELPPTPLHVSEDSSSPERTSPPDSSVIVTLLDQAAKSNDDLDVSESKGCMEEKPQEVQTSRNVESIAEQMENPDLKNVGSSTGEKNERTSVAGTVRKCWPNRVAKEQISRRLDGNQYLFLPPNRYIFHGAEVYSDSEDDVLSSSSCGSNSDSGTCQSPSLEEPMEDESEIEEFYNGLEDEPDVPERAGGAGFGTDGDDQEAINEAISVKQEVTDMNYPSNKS
Method in brief: (§1)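 His-tagged recombinant human SIRT1 or SIRT2 (1 μg), purified, run in a fluorogenic deacetylase assay with 250 μM acetylated histone substrate, 1 mM DTT and 200 μM NAD⁺ for 60 min at 37 °C. Inhibitor was tested at 0, 20, 75, 100, 150 or 300 μM. Developer was added and fluorescence read at ex 360/em 450 nm. Values are the mean of at least three separate experiments.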

[2] = target: NAD-dependent histone deacetylase SIR2 (Saccharomyces cerevisiae S288c) (UniProt P06700); experiment: Inhibitory activity against recombinant yeast Sir2 at 100 uM
Method in brief: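 Purified His-tagged recombinant yeast Sir2p (3 μg) was incubated 60 min at 30 °C with 250 μM acetylated histone substrate, 1 mM DTT, 200 μM NAD⁺ and inhibitor at 0, 20, 75, 100, 150 or 300 μM. Deacetylation was detected fluorometrically after developer treatment (ex 360/em 450 nm). Values are means of at least three separate experiments.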

[3] = target: T2, NAD-dependent protein deacetylase sirtuin-2 (Homo sapiens) (UniProt Q8IXJ6); experiment: Inhibitory activity against human SIRT2 at 100 uM; method in brief: as §1
T2 sequence (whole entry): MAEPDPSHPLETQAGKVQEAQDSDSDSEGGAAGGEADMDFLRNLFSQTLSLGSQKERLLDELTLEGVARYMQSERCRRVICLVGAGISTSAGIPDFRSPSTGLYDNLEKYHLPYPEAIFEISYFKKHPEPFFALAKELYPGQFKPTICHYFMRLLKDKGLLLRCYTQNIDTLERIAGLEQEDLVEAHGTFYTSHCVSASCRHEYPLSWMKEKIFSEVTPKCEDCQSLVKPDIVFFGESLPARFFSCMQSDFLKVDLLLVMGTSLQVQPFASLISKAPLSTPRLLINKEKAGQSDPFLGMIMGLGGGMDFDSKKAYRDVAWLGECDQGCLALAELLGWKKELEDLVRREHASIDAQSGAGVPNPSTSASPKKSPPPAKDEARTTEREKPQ

Sequence of NAD-dependent histone deacetylase SIR2 (Saccharomyces cerevisiae S288c) (P06700 whole entry): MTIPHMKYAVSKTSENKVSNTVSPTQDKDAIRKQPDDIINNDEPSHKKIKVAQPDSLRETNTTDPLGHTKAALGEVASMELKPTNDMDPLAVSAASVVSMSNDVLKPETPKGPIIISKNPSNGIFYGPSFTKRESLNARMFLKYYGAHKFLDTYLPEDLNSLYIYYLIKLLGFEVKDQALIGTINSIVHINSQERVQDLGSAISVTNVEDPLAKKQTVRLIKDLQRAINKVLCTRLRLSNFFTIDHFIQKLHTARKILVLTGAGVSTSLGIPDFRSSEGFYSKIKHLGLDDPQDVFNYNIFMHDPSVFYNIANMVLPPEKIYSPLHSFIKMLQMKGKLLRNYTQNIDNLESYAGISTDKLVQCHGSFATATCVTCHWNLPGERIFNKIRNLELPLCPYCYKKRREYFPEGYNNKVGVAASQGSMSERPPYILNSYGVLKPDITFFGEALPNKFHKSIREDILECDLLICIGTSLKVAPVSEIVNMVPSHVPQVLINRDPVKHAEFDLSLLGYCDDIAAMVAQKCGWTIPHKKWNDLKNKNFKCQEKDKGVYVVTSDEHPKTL

| Structure (SMILES) | inhibition [1] | inhibition [2] | inhibition [3] |
| --- | --- | --- | --- |
| O=C(O)c1ccccc1/N=C/c1c(O)ccc2ccccc12 | 26% | 5% | – |
| CC(NC(=O)c1ccccc1/N=C/c1c(O)ccc2ccccc12)c1ccccc1 (stereo not given) | 44.5% | 65.6% | 71% |
| CC(NC(=O)c1ccccc1/N=C/c1cccc2ccccc12)c1ccccc1 (stereo not given) | 33% | 10% | – |
| CC(NC(=O)c1cccc(/N=C/c2c(O)ccc3ccccc23)c1)c1ccccc1 (stereo not given) | 63% | 53.9% | 79.2% |
| N#Cc1ccccc1/N=C/c1c(O)ccc2ccccc12 | 20% | 15% | – |
| CC(NC(=O)c1ccc(/N=C/c2c(O)ccc3ccccc23)cc1)c1ccccc1 (stereo not given) | 82.6% | 59.8% | 80.2% |
| C[C@H](NC(=O)c1ccccc1/N=C/c1c(O)ccc2ccccc12)c1ccccc1 | 60.2% | 57% | 73.5% |
| C[C@@H](NC(=O)c1ccccc1/N=C/c1c(O)ccc2ccccc12)c1ccccc1 | 61.8% | 55.5% | 72.2% |
| NC(=O)c1ccccc1/N=C/c1c(O)ccc2ccccc12 | inactive | inactive | – |
| CCOC(=O)c1ccccc1/N=C/c1c(O)ccc2ccccc12 | 9% | 20% | – |
